Reference: paper PMC4804703 (ACS chemical neuroscience, 2015)
Entries after “also recorded” stand apart in the source; their conditions may differ. Like-named read-outs stand apart in the source and are kept apart here.

Experiments:
[1] = target: hCB1R (Homo sapiens, UniProt P21554); assay: Cellular cAMP assay, forskolin-stimulated, Flp-In-293 cells; type: cell-based; conditions: for potency relative to AEA, inhibition of forskolin-stimulated cAMP production: greater than the potency reported for AEA in this assay
hCB1R, sequence (P21554 whole entry): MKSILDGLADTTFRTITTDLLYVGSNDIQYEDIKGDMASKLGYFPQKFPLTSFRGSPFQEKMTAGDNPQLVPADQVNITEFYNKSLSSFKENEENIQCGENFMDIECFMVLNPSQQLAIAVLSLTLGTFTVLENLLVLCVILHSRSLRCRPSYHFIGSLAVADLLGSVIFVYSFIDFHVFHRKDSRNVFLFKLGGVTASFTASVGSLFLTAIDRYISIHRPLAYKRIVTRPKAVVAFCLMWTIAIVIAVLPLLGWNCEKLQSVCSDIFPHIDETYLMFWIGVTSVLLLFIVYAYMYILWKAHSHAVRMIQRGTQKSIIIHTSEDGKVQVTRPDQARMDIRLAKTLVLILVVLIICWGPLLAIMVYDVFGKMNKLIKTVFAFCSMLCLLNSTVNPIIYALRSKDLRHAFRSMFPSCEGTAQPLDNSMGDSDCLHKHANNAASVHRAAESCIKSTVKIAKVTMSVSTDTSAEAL

[2] = system: recombinant hCB1R; conditions: cited from earlier work
[3] = system: rat CB1R (rCB1R); conditions: cited from earlier work; for selectivity vs CB2R: rCB1R vs CB2R
[4] = target: CB1R in mouse hippocampus (Mus musculus, UniProt P47746); assay: [^35S]GTPγS binding, mouse hippocampus membranes; type: biochemical; conditions: for EC50: read-out: EC50, stimulation of [^35S]GTPγS binding, n = 3–4
CB1R in mouse hippocampus, sequence (P47746 whole entry): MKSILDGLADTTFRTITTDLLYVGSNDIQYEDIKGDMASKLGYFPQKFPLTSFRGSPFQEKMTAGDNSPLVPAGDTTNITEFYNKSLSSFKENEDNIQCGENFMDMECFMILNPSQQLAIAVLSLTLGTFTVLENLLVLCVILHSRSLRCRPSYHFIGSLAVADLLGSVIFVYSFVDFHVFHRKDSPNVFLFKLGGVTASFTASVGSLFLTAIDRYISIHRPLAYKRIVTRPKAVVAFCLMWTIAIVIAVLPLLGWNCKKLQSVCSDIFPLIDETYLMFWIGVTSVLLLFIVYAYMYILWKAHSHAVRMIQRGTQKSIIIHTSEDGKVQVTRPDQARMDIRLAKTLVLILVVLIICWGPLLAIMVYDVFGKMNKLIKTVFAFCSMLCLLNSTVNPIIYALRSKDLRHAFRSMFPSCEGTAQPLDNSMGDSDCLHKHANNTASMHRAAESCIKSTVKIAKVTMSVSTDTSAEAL

[5] = target: T1, hCB1R C4.47(238)S (Homo sapiens, UniProt P21554, C238S); assay: Covalent labeling assay; type: binding; conditions: C4.47(238)S mutant
T1 sequence (P21554 whole entry C238S): as the sequence (P21554 whole entry) above, with C238S counted along it
Method in brief: (§1)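 Flp-In-293 membranes stably expressing the Cys→Ser hCB1R mutant, at 0.8 mg/mL in TME-0.1% BSA, were preincubated with 20 nM test compound (controls without) at 30 °C for 1 h. Unbound probe was removed by 27 000g spins, TME-1% BSA washes (one 20 min at 30 °C) and TME washes.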

[6] = target: T2, hCB1R C7.38(382)S (Homo sapiens, UniProt P21554, C382S); assay: Competition binding with [^3H]CP55,940, Flp-In-293 membranes; conditions: read-out: apparent Ki (95% CI); C7.38(382)S mutant; [^3H]CP55,940 0.75 nM
T2 sequence (P21554 whole entry C382S): as the sequence (P21554 whole entry) above, with C382S counted along it

[7] = target: T3, hCB1R C1.55(139)S (Homo sapiens, UniProt P21554, C139S); assay: Covalent labeling assay; type: binding; conditions: C1.55(139)S mutant; 20 nM AM3677
T3 sequence (P21554 whole entry C139S): as the sequence (P21554 whole entry) above, with C139S counted along it
Method in brief: as §1

[8] = target: T2, hCB1R C7.38(382)S; assay: Covalent labeling assay; type: binding; conditions: C7.38(382)S mutant; 20 nM AM3677
Method in brief: as §1

[9] = target: T1, hCB1R C4.47(238)S; assay: Competition binding with [^3H]CP55,940, Flp-In-293 membranes; conditions: read-out: apparent Ki (95% CI); C4.47(238)S mutant; [^3H]CP55,940 0.75 nM
[10] = system: Flp-In cells that were not transfected with CB1Rs; assay: Cellular cAMP assay, non-transfected control cells; type: cell-based; conditions: routine control; data not shown
[11] = target: T4, hCB1R C6.47(355)S (Homo sapiens, UniProt P21554, C355S); assay: Competition binding with [^3H]CP55,940, Flp-In-293 membranes; conditions: read-out: apparent Ki (95% CI); C6.47(355)S mutant; [^3H]CP55,940 0.75 nM
T4 sequence (P21554 whole entry C355S): as the sequence (P21554 whole entry) above, with C355S counted along it

[12] = target: T5, hCB1R C7.42(386)S (Homo sapiens, UniProt P21554, C386S); assay: as above; conditions: read-out: apparent Ki (95% CI); C7.42(386)S mutant; [^3H]CP55,940 0.75 nM
T5 sequence (P21554 whole entry C386S): as the sequence (P21554 whole entry) above, with C386S counted along it

[13] = target: T5, hCB1R C7.42(386)S; assay: Covalent labeling assay; type: binding; conditions: C7.42(386)S mutant; 20 nM AM3677
Method in brief: as §1

[14] = Binding to membranes from nontransfected cells; conditions: membranes from nontransfected Flp-In-293 cells; data not shown
Method in brief: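 Membranes from non-transfected Flp-In-293 cells were prepared by cavitation and ultracentrifugation and resuspended in TME (25 mM Tris-HCl, 5 mM MgCl₂, 1 mM EDTA, pH 7.4). […] Filters were washed in ice-cold buffer and counted by scintillation.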

[15] = target: T4, hCB1R C6.47(355)S; assay: Covalent labeling assay; type: binding; conditions: C6.47(355)S mutant; AM3677 10-fold apparent Ki
Method in brief: as §1

[16] = target: T3, hCB1R C1.55(139)S; assay: Competition binding with [^3H]CP55,940, Flp-In-293 membranes; conditions: read-out: apparent Ki (95% CI); C1.55(139)S mutant; [^3H]CP55,940 0.75 nM
[17] = target: hemagglutinin (HA)-tagged rCB1R (Rattus norvegicus, UniProt P20272); assay: CB1R internalization, HEK293 cells; type: cell-based; conditions: 30 min at 37 °C; best-fit sigmoidal curve
hemagglutinin (HA)-tagged rCB1R, sequence (P20272 whole entry): as the sequence (P47746 whole entry) above, with D95E counted along it

[18] = target: WT and Cys mutant hCB1R variants; assay: Saturation binding of [^3H]CP55,940, Flp-In-293 membranes; set-up: species or system human; conditions: average across all six hCB1R variants; mean ± SEM, n = 6

SMILES: CCCCC/C=C\C/C=C\C/C=C\C/C=C\CCCC(=O)NC1CC1 [ACPA, (5Z,8Z,11Z,14Z)-eicosa-5,8,11,14-tetraenoic acid cyclopropylamide]
- potency relative to AEA, inhibition of forskolin-stimulated cAMP production [1]: ~ 200 fold
- agonist type [2]: full agonist
- selectivity vs CB2R [3]: 60 to 300 fold
- Ki ([3]; read-out: apparent Ki, rCB1R, [^3H]CP55,940 as competitive radioligand): 2.2 to 2.7 nM

SMILES: CCCCC/C=C\C/C=C\C/C=C\C/C=C\CCCC(=O)NCCO [AEA, arachidonoylethanolamide, reference compound]
- Emax ([4]; read-out: maximum response, [^35S]GTPγS binding): 34 ± 1.5%
- Ki ([3]; rCB1R): 61 nM

SMILES: O=C(CCC/C=C\C/C=C\C/C=C\C/C=C\CCCCCN=C=S)NC1CC1 [AM3677, 20-isothiocyanato-eciosa-5,8,11,14-tetraenoic acid cyclopropylamide]
- degree of irreversible labeling ([5]; 20 nM AM3677): comparable to that displayed by WT hCB1R
- reduction of [^3H]CP55,940 specific binding (Bmax) ([5]; AM3677 at 10-fold its apparent Ki): at least 43%
- maximal efficacy, inhibition of forskolin-activated cAMP formation ([1]; at micromolar concentrations): ~ 60%
- potency relative to AEA, inhibition of forskolin-stimulated cAMP production [1]: ~ 200 fold
- IC50 ([1]; read-out: IC50, inhibition of forskolin-activated cAMP formation, Flp-In-293 cells overexpressing hCB1R, 5 μM forskolin, mean ± SEM, n = 3): 27.1 ± 2.2 nM
- Ki [6]: 1.9 nM
- degree of irreversible labeling [7]: comparable to that displayed by WT hCB1R
- degree of irreversible labeling [8]: comparable to that displayed by WT hCB1R
- Ki [9]: 2.4 nM
- potency relative to AEA, [^35S]GTPγS binding ([4]; more potent than AEA): ~100 fold
- potency relative to CP55,940, [^35S]GTPγS binding ([4]; more potent than CP55,940): ~ 23 fold
- EC50 ([4]; mean ± SEM): 50 ± 20 nM
- maximum response, [^35S]GTPγS binding ([4]; relative to CP55,940 (maximum = response to 10 μM CP55,940), mean ± SEM, n = 3): 32 ± 2.1%
- effect on cAMP in non-transfected cells [10]: had no effect
- Ki [11]: 2.2 nM
- Ki [12]: 1.6 nM
- degree of irreversible labeling [13]: comparable to that displayed by WT hCB1R
- selectivity vs CB2R [3]: ~ 40 fold
- manner of binding ([3]; rCB1R): irreversible
- specific binding [14]: No specific
- effect of AM3677 preincubation on Bmax for [^3H]CP55,940 (irreversible binding) [15]: unaffected; also recorded: did not affect
- Ki [16]: 2.3 nM
- maximum internalization [17]: ~ 42%

SMILES: CCCCCCC(C)(C)c1ccc([C@@H]2C[C@H](O)CC[C@H]2CCCO)c(O)c1 [CP55,940, reference compound]
- Kd [18]: 5.4 ± 0.8 nM
- EC50 ([4]; mean ± SEM): 1100 ± 200 nM
- specific binding [14]: No specific
